{"source": "ChEMBL document CHEMBL1131138", "about": "“A novel class of orally active non-peptide bradykinin B2 receptor antagonists. 3. Discovering bioisosteres of the imidazo[1,2-a] pyridine moiety” (J Med Chem, 1998)", "note": "pIC50: −log10 of the molar value."}
{"tested_on": "Cavia porcellus", "experiment": "In vivo inhibition of Bradykinin induced Bronchoconstriction in anaesthetized guinea pig following 1 mg/kg p.o.", "format": "functional", "conditions": "route oral", "method_in_brief": "(§1)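 Male Hartley guinea pigs (470–750 g), fasted overnight, anesthetized with ip pentobarbital (30 mg/kg) and ventilated at 10 mL/kg, 60 breaths/min. Given alcuronium (0.5 mg/kg iv) and propranolol (10 mg/kg sc). BK 5 μg/kg iv, with bronchoconstriction read as peak pulmonary insufflation pressure (modified Konzett–Rössler).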", "units": {"inhibition in vivo at 1 mg/kg": "%"}}
{"smiles": "Cc1ccc2cccc(OCc3c(Cl)ccc(N(C)C(=O)CNC(=O)/C=C/c4ccc(N5CCCC5=O)cc4)c3Cl)c2n1", "inhibition in vivo at 1 mg/kg": 85.3}
{"smiles": "Cc1ccc2cccc(OCc3c(Cl)ccc(N(C)C(=O)CNC(=O)/C=C/c4ccc(/C=C/c5ccncc5)nc4)c3Cl)c2n1", "inhibition in vivo at 1 mg/kg": 87.3}
{"smiles": "Cc1ccc2cccc(OCc3c(Cl)ccc(N(C)C(=O)CNC(=O)/C=C/c4ccc(C(=O)Nc5ccncc5)cc4)c3Cl)c2n1", "inhibition in vivo at 1 mg/kg": 29.5}
{"smiles": "Cc1ccc2cccc(OCc3c(Cl)ccc(N(C)C(=O)CNC(=O)/C=C/c4ccc(N5CCCC5=O)nc4)c3Cl)c2n1", "inhibition in vivo at 1 mg/kg": 89.9}
{"smiles": "CC(=O)Nc1ccc(/C=C/C(=O)NCC(=O)N(C)c2ccc(Cl)c(COc3cccc4ccc(C)nc34)c2Cl)cn1", "note": "[FR-173657]", "inhibition in vivo at 1 mg/kg": 94.4}
{"smiles": "CC(=O)Nc1ccc(/C=C/C(=O)NCC(=O)N(C)c2ccc(C)c(COc3cccc4ccc(C)nc34)c2C)cn1", "inhibition in vivo at 1 mg/kg": 98.2}
{"smiles": "CNC(=O)c1ccc(/C=C/C(=O)NCC(=O)N(C)c2ccc(C)c(COc3cccc4ccc(C)nc34)c2C)cc1", "inhibition in vivo at 1 mg/kg": 90.5}
{"smiles": "Cc1ccc2cccc(OCc3c(Cl)ccc(N(C)C(=O)CNC(=O)/C=C/c4cccnc4)c3Cl)c2n1", "inhibition in vivo at 1 mg/kg": 97.2}
{"smiles": "Cc1ccc2cccc(OCc3c(Cl)ccc(N(C)C(=O)CNC(=O)/C=C/c4ccc(NC(=O)c5ccncc5)nc4)c3Cl)c2n1", "inhibition in vivo at 1 mg/kg": 68.8}
{"smiles": "Cc1ccc2cccc(OCc3c(C)ccc(N(C)C(=O)CNC(=O)/C=C/c4ccc(N5CCCC5=O)cc4)c3C)c2n1", "inhibition in vivo at 1 mg/kg": 94.9}
{"tested_on": "Cavia porcellus", "experiment": "Inhibition of Bradykinin induced Bronchoconstriction in anaesthetized guinea pig at 0.32mg/kg, po", "format": "functional", "conditions": "not given", "method_in_brief": "as §1", "units": {"inhibition in vivo at 0.32 mg/kg": "%"}}
{"smiles": "Cc1ccc2cccc(OCc3c(Cl)ccc(N(C)C(=O)CNC(=O)/C=C/c4ccc(N5CCCC5=O)cc4)c3Cl)c2n1", "inhibition in vivo at 0.32 mg/kg": 44.7}
{"smiles": "Cc1ccc2cccc(OCc3c(Cl)ccc(N(C)C(=O)CNC(=O)/C=C/c4ccc(/C=C/c5ccncc5)nc4)c3Cl)c2n1", "inhibition in vivo at 0.32 mg/kg": 43.6}
{"smiles": "Cc1ccc2cccc(OCc3c(Cl)ccc(N(C)C(=O)CNC(=O)/C=C/c4ccc(N5CCCC5=O)nc4)c3Cl)c2n1", "inhibition in vivo at 0.32 mg/kg": 68.6}
{"smiles": "CC(=O)Nc1ccc(/C=C/C(=O)NCC(=O)N(C)c2ccc(Cl)c(COc3cccc4ccc(C)nc34)c2Cl)cn1", "note": "[FR-173657]", "inhibition in vivo at 0.32 mg/kg": 73.2}
{"smiles": "CC(=O)Nc1ccc(/C=C/C(=O)NCC(=O)N(C)c2ccc(C)c(COc3cccc4ccc(C)nc34)c2C)cn1", "inhibition in vivo at 0.32 mg/kg": 55.5}
{"smiles": "CNC(=O)c1ccc(/C=C/C(=O)NCC(=O)N(C)c2ccc(C)c(COc3cccc4ccc(C)nc34)c2C)cc1", "inhibition in vivo at 0.32 mg/kg": 79}
{"smiles": "Cc1ccc2cccc(OCc3c(Cl)ccc(N(C)C(=O)CNC(=O)/C=C/c4cccnc4)c3Cl)c2n1", "inhibition in vivo at 0.32 mg/kg": 63.7}
{"smiles": "Cc1ccc2cccc(OCc3c(C)ccc(N(C)C(=O)CNC(=O)/C=C/c4ccc(N5CCCC5=O)cc4)c3C)c2n1", "inhibition in vivo at 0.32 mg/kg": 75.7}
{"target": "T1, B2 bradykinin receptor (Cavia porcellus, UniProt O70526)", "T1 sequence (O70526 whole entry)": "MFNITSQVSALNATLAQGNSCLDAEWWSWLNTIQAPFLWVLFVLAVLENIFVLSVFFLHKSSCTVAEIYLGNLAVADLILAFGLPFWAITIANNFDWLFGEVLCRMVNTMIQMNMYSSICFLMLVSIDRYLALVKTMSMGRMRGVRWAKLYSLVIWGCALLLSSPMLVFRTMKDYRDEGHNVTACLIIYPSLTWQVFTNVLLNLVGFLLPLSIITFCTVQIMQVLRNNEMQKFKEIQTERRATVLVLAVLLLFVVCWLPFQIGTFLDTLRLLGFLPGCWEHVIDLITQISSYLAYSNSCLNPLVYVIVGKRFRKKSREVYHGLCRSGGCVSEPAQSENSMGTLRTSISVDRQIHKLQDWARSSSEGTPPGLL", "experiment": "Concentration required to inhibit specific binding of [ 3H]BK (0.06 nM) to Bradykinin receptor B2 in guinea pig ileum membrane preparations by 50%.", "format": "cell membranes", "conditions": "not given", "method_in_brief": "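Ileal membranes from male Hartley guinea pigs (0.2 mg protein/mL) in TES buffer pH 6.8 with phenanthroline, bacitracin, DTT, captopril and BSA. Incubated with 0.06 nM [3H]BK plus compound for 60 min at room temperature, then filtered through GF/B and counted by scintillation.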"}
{"smiles": "Cc1ccc2cccc(OCc3c(Cl)ccc(N(C)C(=O)CNC(=O)/C=C/c4ccc(N5CCCC5=O)cc4)c3Cl)c2n1", "pIC50": 9.26}
{"smiles": "Cc1ccc2cccc(OCc3c(Cl)ccc(N(C)C(=O)CNC(=O)/C=C/c4ccc(/C=C/c5ccncc5)nc4)c3Cl)c2n1", "pIC50": 9.12}
{"smiles": "Cc1ccc2cccc(OCc3c(Cl)ccc(N(C)C(=O)CNC(=O)/C=C/c4ccc(C(=O)Nc5ccncc5)cc4)c3Cl)c2n1", "pIC50": 8.96}
{"smiles": "Cc1ccc2cccc(OCc3c(Cl)ccc(N(C)C(=O)CNC(=O)/C=C/c4ccc(N5CCCC5=O)nc4)c3Cl)c2n1", "pIC50": 9.89}
{"smiles": "CC(=O)Nc1ccc(/C=C/C(=O)NCC(=O)N(C)c2ccc(Cl)c(COc3cccc4ccc(C)nc34)c2Cl)cn1", "note": "[FR-173657]", "pIC50": 9.34}
{"smiles": "CC(=O)Nc1ccc(/C=C/C(=O)NCC(=O)N(C)c2ccc(C)c(COc3cccc4ccc(C)nc34)c2C)cn1", "pIC50": 9.09}
{"smiles": "CNC(=O)c1ccc(/C=C/C(=O)NCC(=O)N(C)c2ccc(C)c(COc3cccc4ccc(C)nc34)c2C)cc1", "pIC50": 9.01}
{"smiles": "Cc1ccc2cccc(OCc3c(Cl)ccc(N(C)C(=O)CNC(=O)/C=C/c4cccnc4)c3Cl)c2n1", "pIC50": 9.10}
{"smiles": "Cc1ccc2cccc(OCc3c(Cl)ccc(N(C)C(=O)CNC(=O)/C=C/c4ccc(NC(=O)c5ccncc5)nc4)c3Cl)c2n1", "pIC50": 8.48}
{"smiles": "Cc1ccc2cccc(OCc3c(C)ccc(N(C)C(=O)CNC(=O)/C=C/c4ccc(N5CCCC5=O)cc4)c3C)c2n1", "pIC50": 9.33}
{"target": "T2, B2 bradykinin receptor (Homo sapiens, UniProt P30411)", "T2 sequence (P30411 whole entry)": "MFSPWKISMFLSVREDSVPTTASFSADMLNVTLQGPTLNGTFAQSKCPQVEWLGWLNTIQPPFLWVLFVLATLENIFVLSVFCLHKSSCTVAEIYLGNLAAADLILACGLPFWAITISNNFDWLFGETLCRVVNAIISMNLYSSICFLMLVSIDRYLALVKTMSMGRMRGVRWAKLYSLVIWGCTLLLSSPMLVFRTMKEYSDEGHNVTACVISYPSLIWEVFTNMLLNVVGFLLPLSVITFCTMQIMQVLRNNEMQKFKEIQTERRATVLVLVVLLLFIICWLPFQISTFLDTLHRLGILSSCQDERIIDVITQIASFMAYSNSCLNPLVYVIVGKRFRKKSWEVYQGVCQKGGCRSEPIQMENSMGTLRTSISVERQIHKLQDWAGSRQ", "experiment": "Inhibition specific binding of [3H]BK (1.0 nM) to human Bradykinin receptor B2 which was expressed in CHO (Chinese hamster ovary) cells by 50%.", "format": "cell-based", "conditions": "not given", "method_in_brief": "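CHO (dhfr−) cells stably expressing human B2 receptor, seeded at 3.0 × 10^4 cells/well and cultured 1 day. Whole cells incubated with 1.0 nM [3H]BK plus compound for 2 h at 4 °C in HEPES/N-methyl-D-glucamine buffer pH 7.2 with bacitracin, enalaprilat and BSA. Washed, solubilized in SDS/NaOH and counted. Nonspecific binding with 1 μM BK; DMSO below 3%; three experiments.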"}
{"smiles": "Cc1ccc2cccc(OCc3c(Cl)ccc(N(C)C(=O)CNC(=O)/C=C/c4ccc(N5CCCC5=O)cc4)c3Cl)c2n1", "pIC50": 8.49}
{"smiles": "Cc1ccc2cccc(OCc3c(Cl)ccc(N(C)C(=O)CNC(=O)/C=C/c4ccc(/C=C/c5ccncc5)nc4)c3Cl)c2n1", "pIC50": 9.29}
{"smiles": "Cc1ccc2cccc(OCc3c(Cl)ccc(N(C)C(=O)CNC(=O)/C=C/c4ccc(C(=O)Nc5ccncc5)cc4)c3Cl)c2n1", "pIC50": 8.74}
{"smiles": "Cc1ccc2cccc(OCc3c(Cl)ccc(N(C)C(=O)CNC(=O)/C=C/c4ccc(N5CCCC5=O)nc4)c3Cl)c2n1", "pIC50": 8.28}
{"smiles": "CC(=O)Nc1ccc(/C=C/C(=O)NCC(=O)N(C)c2ccc(Cl)c(COc3cccc4ccc(C)nc34)c2Cl)cn1", "note": "[FR-173657]", "pIC50": 8.85}
{"smiles": "CC(=O)Nc1ccc(/C=C/C(=O)NCC(=O)N(C)c2ccc(C)c(COc3cccc4ccc(C)nc34)c2C)cn1", "pIC50": 8.07}
{"smiles": "CNC(=O)c1ccc(/C=C/C(=O)NCC(=O)N(C)c2ccc(C)c(COc3cccc4ccc(C)nc34)c2C)cc1", "pIC50": 8.32}
{"smiles": "Cc1ccc2cccc(OCc3c(Cl)ccc(N(C)C(=O)CNC(=O)/C=C/c4cccnc4)c3Cl)c2n1", "pIC50": 6.33}
{"smiles": "Cc1ccc2cccc(OCc3c(Cl)ccc(N(C)C(=O)CNC(=O)/C=C/c4ccc(NC(=O)c5ccncc5)nc4)c3Cl)c2n1", "pIC50": 8.55}
{"smiles": "Cc1ccc2cccc(OCc3c(C)ccc(N(C)C(=O)CNC(=O)/C=C/c4ccc(N5CCCC5=O)cc4)c3C)c2n1", "pIC50": 8.03}
